Measurements from ChEMBL document CHEMBL1143402 (PLoS Med, 2006).

Columns and labels:
Type in all cases: ADME, organism-based
[1] = tested on: Mycobacterium tuberculosis variant bovis; test: Drug metabolism in Mycobacterium bovis BCG Tokyo assessed as cell supernatant [14C]OPC-67683 metabolite level after 48 hrs by scintillation counting
Procedure, shortened: (§1)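 ^14C-labelled drug (0.5 mg/ml stock) added 15 µl to 585 µl 7H9/TN-ADC culture, incubated 48 h. Acetonitrile (2 volumes) added, then centrifuged. Supernatant counted by scintillation; pellet dissolved in 2 M NaOH, 1 h at 60 °C, then counted. DPM expressed relative to broth control supernatant.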

[2] = tested on: Mycobacterium tuberculosis variant bovis; test: Drug metabolism in Mycobacterium bovis BCG Tokyo assessed as cell pellet [14C]OPC-67683 metabolite level after 48 hrs by scintillation counting; procedure, shortened: as §1
[3] = tested on: Mycobacterium tuberculosis variant bovis; test: Drug metabolism in OPC-67683 resistant Mycobacterium bovis BCG Tokyo assessed as cell supernatant [14C]OPC-67683 metabolite level after 48 hrs by scintillation counting; procedure, shortened: as §1

SMILES: C[C@]1(COc2ccc(N3CCC(Oc4ccc(OC(F)(F)F)cc4)CC3)cc2)Cn2cc([N+](=O)[O-])nc2O1
- Activity [1]: 82%
- Activity [2]: 22%
- Activity [3]: 105%
